According to ChEMBL document CHEMBL1148490, “Synthesis, characterization, and preliminary in vivo tests of new poly(ethylene glycol) conjugates of the antitumor agent 10-amino-7-ethylcamptothecin” (J Med Chem, 2004):
Several values for one entry are separate records, joined by “and”; a condition that tells them apart may be missing. Identical values can stand only once.

Assays:
Mus musculus [1] = test: Antitumor activity evaluated as tumor weight on day 21 of Meth A Fibrosarcoma in BALB/c mice at a dose of 100 mg/kg administered intravenously on day 5; format: functional; details: route intravenous
How it was run: (§1)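 Meth A cells, 5 × 10^5/mouse, inoculated subcutaneously on day 0 into 7 week old male BALB/c mice, five per group. A single intravenous injection on day 5; saline for controls. Tumours weighed on day 21. Doses in mg/kg expressed as free drug. Inhibition rate derived from tumour weight relative to the saline control group.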

[2] = (§2) Half life at a dose of 4 mg/kg in Rat Plasma after iv administration; format: ADME, organism-based; design: dose 4 mg/kg, route intravenous
How it was run: (§3)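 Rats given a single iv dose via the right femoral vein after full recovery from anaesthesia, then a saline flush. Free drug dissolved in DMSO/10 mM H3PO4 (10/1); sodium salt in water. Blood (200 µL) drawn from a left femoral artery cannula at 2, 5, 10, 30 min and 1, 3, 5, 7 h. Plasma diluted in H3PO4 with camptothecin internal standard.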

Mus musculus [3] = test: (§4) Inhibition rate of tumor growth at 25 mg/kg single iv administration against Meth A fibrosarcoma cells in BALB/c Mice; format: functional; how it was run: as §1
Mus musculus [4] = test: Antitumor activity evaluated as tumor weight on day 21 of Meth A Fibrosarcoma in BALB/c mice at a dose of 50 mg/kg administered intravenously on day 5; format: functional; details: route intravenous; how it was run: as §1
Mus musculus [5] = test: Inhibition rate of tumor growth at 50 mg/kg single iv administration against Meth A fibrosarcoma cells in BALB/c Mice; format: functional
How it was run: (§5)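 Male BALB/c mice, 7 weeks old (five per group), inoculated s.c. with Meth A cells at 5 × 10^5 cells/mouse on day 0. Single i.v. injection on day 5, doses expressed as free drug equivalent; control group given saline. Tumors weighed on day 21 (mean ± SD); inhibition rate derived from tumor weight relative to control.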

[6] = Tmax at a dose of 4 mg/kg in Rat Plasma after iv administration; format: ADME, organism-based; design: dose 4 mg/kg, route intravenous; how it was run: as §3
Mus musculus [7] = test: Inhibition rate of tumor growth at 100 mg/kg single iv administration against Meth A fibrosarcoma cells in BALB/c Mice; format: functional; how it was run: as §5
Rattus norvegicus [8] = organism: Rattus norvegicus; test: (§6) Area under curve of the compound was determined; format: ADME, organism-based; details: in vivo; how it was run: as §3
[9] = Mean residence time at a dose of 4 mg/kg in Rat Plasma after iv administration; format: ADME, organism-based; design: dose 4 mg/kg, route intravenous; how it was run: as §3
Mus musculus [10] = test: Antitumor activity evaluated as tumor weight on day 21 of Meth A Fibrosarcoma in BALB/c mice at a dose of 25 mg/kg administered intravenously on day 5; format: functional; details: route intravenous; how it was run: as §1
[11] = Maximum plasma concentration at a dose of 4 mg/kg in Rat Plasma after iv administration; format: ADME, organism-based; design: dose 4 mg/kg, route intravenous; how it was run: as §3
Rattus norvegicus [12] = test: Vdss at a dose of 4 mg/kg in Rat Plasma after iv administration; format: organism-based; design: dose 4 mg/kg; how it was run: as §3
Rattus norvegicus [13] = test: CLtot at a dose of 4 mg/kg in Rat Plasma after iv administration; format: organism-based; design: dose 4 mg/kg; how it was run: as §3
[14] = as §2; format: ADME, organism-based; design: dose 4 mg/kg, route intravenous; remark: listed apart in the source
How it was run: (§7)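 Rats given a single i.v. dose via right femoral vein after recovery from anesthesia, then saline flush. Blood drawn from left femoral artery cannula at 2, 5, 10, 30 min and 1, 3, 5, 7 h. Plasma diluted in 0.146 M H3PO4 with CPT internal standard, then on-line SPE and C18 HPLC with fluorescence detection (ex 390/em 513 nm). LOQ 2 ng/mL. Noncompartmental analysis; AUCinf by trapezoidal rule with extrapolation; n = 1–2 rats.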

[15] = as §6; format: ADME; how it was run: as §7
Mus musculus [16] = test: Ratio between mean survival days of treated group and control group at a dose of 100 mg/kg; format: functional
How it was run: (§8)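 Female CDF1 mice inoculated intraperitoneally on day 0 with 1 × 10^6 P388 or P388/ADM (adriamycin-resistant, MDR-expressing) cells per mouse. Intravenous dosing on days 1, 5 and 9; doses listed are total mg/kg. Survival monitored for 40 days, reported as mean ± SD days. T/C% = (mean survival days of treated group / mean survival days of control group) × 100.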

Mus musculus [17] = test: Ratio between mean survival days of treated group and control group at a dose of 25 mg/kg; format: functional; how it was run: as §8
Mus musculus [18] = test: Evaluated for survival time of P388/ADM Leukemia implanted female CDF1 Mice at a dose of 50 mg/kg; format: functional; how it was run: as §8
Mus musculus [19] = test: Evaluated for survival time of P388 Leukemia implanted female CDF1 Mice at a dose of 50 mg/kg; format: functional; how it was run: as §8
Mus musculus [20] = test: as §4; format: functional; how it was run: as §5; remark: listed apart in the source
Mus musculus [21] = test: Evaluated for survival time of P388 Leukemia implanted female CDF1 Mice at a dose of 100 mg/kg; format: functional; how it was run: as §8
Mus musculus [22] = test: Ratio between mean survival days of treated group and control group at a dose of 50 mg/kg; format: functional; how it was run: as §8
Mus musculus [23] = test: Evaluated for survival time of P388/ADM Leukemia implanted female CDF1 Mice at a dose of 100 mg/kg; format: functional; how it was run: as §8
Mus musculus [24] = organism: Mus musculus; test: Ratio between mean survival days of treated group and control group; format: functional; how it was run: as §8
Mus musculus [25] = test: Evaluated for survival time of P388 Leukemia implanted female CDF1 Mice at a dose of 25 mg/kg; format: functional; how it was run: as §8
Mus musculus [26] = test: Evaluated for survival time of P388/ADM Leukemia implanted female CDF1 Mice at a dose of 25 mg/kg

CCc1c2c(nc3ccc(N)cc13)-c1cc3c(c(=O)n1C2)COC(=O)[C@]3([O-])CC.[Na+] gave an Antitumor activity (Mus musculus [1]) of 0.88 g, a half-life [2] of 2.26 h and an Inhibition rate (Mus musculus [3]) of 62.3%. For the same compound, the Antitumor activity (Mus musculus [4]) was 0.88 g, the Inhibition rate (Mus musculus [5]) was 64% and the Tmax [6] was 2 min. For the same compound, the Inhibition rate (Mus musculus [7]) was 69.3%, the AUC inf (Rattus norvegicus [8]) was 1.71 µg/h/mL and the MRT inf [9] was 1.09 h. For the same compound, the Antitumor activity (Mus musculus [10]) was 0.93 g and the Cmax [11] was 10.5 µg/mL.
For CCc1c2c(nc3ccc(N)cc13)-c1cc3c(c(=O)n1C2)COC(=O)[C@]3(O)CC [listing 1 of 2 here], the Vdss (Rattus norvegicus [12]) was 2.65 L/kg and 2.37 L/kg and the CL (mL.min-1.kg-1) (Rattus norvegicus [13]) was 40.3 and 34.5.
For CCc1c2c(nc3ccc(N)cc13)-c1cc3c(c(=O)n1C2)COC(=O)[C@]3(O)CC [listing 2 of 2 here], the Tmax [6] was 2 min, the half-life [14] was 2.25 h and the AUC inf [15] was 2.08 µg/h/mL. For the same compound, the MRT inf [9] was 1.09 h and the Cmax [11] was 10.5 µg/mL.
Compound CCc1c2c(nc3ccc(OC(=O)N4CCC(N5CCCCC5)CC4)cc13)-c1cc3c(c(=O)n1C2)COC(=O)[C@]3(O)CC [IRINOTECAN] has an Antitumor activity (Mus musculus [1]) of 1.16 g, an Antitumor activity (Mus musculus [4]) of 1.31 g and an Inhibition rate (Mus musculus [5]) of 46.6%. For the same compound, the T/C (Mus musculus [16]) was 228%, the T/C (Mus musculus [17]) was 172% and 129% and the Survival time (Mus musculus [18]) was 14.7 days. For the same compound, the Survival time (Mus musculus [19]) was 14.5 days, the Inhibition rate (Mus musculus [7]) was 52.7% and the Antitumor activity (Mus musculus [20]) was 49.5%. It also gave a Survival time (Mus musculus [21]) of 17.5 days, an Antitumor activity (Mus musculus [10]) of 1.24 g and a T/C (Mus musculus [22]) of 189%. The Survival time (Mus musculus [23]) was 15.7 days.
In the case of COc1cccc2c1C(=O)c1c(O)c3c(c(O)c1C2=O)C[C@@](O)(C(=O)CO)C[C@@H]3O[C@H]1C[C@H](N)[C@H](O)[C@H](C)O1 [DOXORUBICIN], the T/C (Mus musculus [24]) is reported as 261% and 102%, the Activity (Mus musculus [25]) is reported as 20 days and the Activity (Mus musculus [26]) is reported as 9.8 days.
